# ChEMBL document CHEMBL1151953, “Biomimetic transformation and biological activities of Globiferin, a terpenoid benzoquinone from Cordia globifera” (J Nat Prod, 2009)
# How the values were obtained:
# [1] = system: Mycobacterium tuberculosis; test: Antimicrobial activity against Mycobacterium tuberculosis H37Ra by microplate alamar blue assay; type: functional, organism-based
# Plasmodium falciparum = test: Antiplasmodial activity against multidrug-resistant Plasmodium falciparum K1; type: functional, organism-based
# Summary of the method: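 Parasites kept in continuous in vitro culture (Trager–Jensen method); activity assessed by a microculture radioisotope technique.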
# Candida albicans = test: Antifungal activity against Candida albicans by XTT assay; type: functional, organism-based
# Vero = test: Cytotoxicity against african green monkey Vero cells by sulforhodamine B assay; type: cell-based; conditions: Chlorocebus sabaeus
# Summary of the method: (§1)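 Cell lines used were KB (human oral epidermoid carcinoma), BC (human breast cancer), NCI-H187 (human small cell lung cancer) and Vero (African green monkey kidney fibroblasts). Cytotoxicity was read colorimetrically by the Skehan method, with ellipticine as the reference substance.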
# KB = test: Cytotoxicity against human KB cells by sulforhodamine B assay; type: functional, cell-based; summary of the method: as §1
# [2] = Cytotoxicity against human BC1 cells by sulforhodamine B assay; type: functional, cell-based; summary of the method: as §1
# NCI-H187 = test: Cytotoxicity against human NCI-H187 cells by sulforhodamine B assay; type: functional, cell-based; summary of the method: as §1
Structure (SMILES),MIC [1] [µg/mL],IC50 (Plasmodium falciparum) [µg/mL],IC50 (Candida albicans) [µg/mL],IC50 (Vero) [µg/mL],IC50 (KB) [µg/mL],IC50 [2] [µg/mL],IC50 (NCI-H187) [µg/mL],IC50 [1] [µg/mL]
C=C[C@]1(C)Cc2c(OC(=O)c3ccccc3)ccc(OC(=O)c3ccccc3)c2C[C@@H]1C(=C)C,200,> 20,> 20,> 50,> 20,> 20,> 20,
C=C[C@]1(C)Cc2c(OC(C)=O)ccc(OC(C)=O)c2C[C@@H]1C(=C)C,25,0.4,> 20,7.3,8.5,9.2,5.1,
C/C(C=O)=C\CC/C(C)=C/Cc1cc(O)ccc1O [ALLIODORIN],12.5,3.1,> 20,14.1,12,10.3,2.2,
C[C@@H]1[C@H](O)[C@@H](C)/C=C/C=C/C=C/C=C/C=C/C=C/C=C/[C@H](O[C@@H]2O[C@H](C)[C@@H](O)[C@H](N)[C@@H]2O)C[C@@H]2O[C@](O)(C[C@@H](O)C[C@@H](O)[C@H](O)CC[C@@H](O)C[C@@H](O)CC(=O)O[C@H]1C)C[C@H](O)[C@H]2C(=O)O [AMPHOTERICIN B],,,0.08,,,,,
C[C@H]1[C@@H](O)O[C@@H]2O[C@@]3(C)CC[C@H]4[C@H](C)CC[C@@H]1[C@@]24OO3 [ARTENIMOL],,0.0012,,,,,,
C=C1CCC[C@@]2(C)CC3=C(C[C@@H]12)C(=O)C=CC3=O [CORDIACHROME B],12.5,1.5,7.7,1.7,6,6.4,0.4,
CC(C)=CCCC1(C)C=Cc2cc(O)ccc2O1 (stereo not drawn) [CORDIACHROMENE A],12.5,> 20,11.2,> 50,> 20,> 20,> 20,
C=C[C@@]1(C)CC2=C(C[C@H]1C(=C)C)C(=O)C=CC2=O [Cordiachrome C],1.5,0.2,4.6,1.4,1.5,1.8,0.2,
C/C(C=O)=C\CCC1(C)C=Cc2cc(O)ccc2O1 (stereo not drawn) [ELAEAGIN],12.5,3.6,> 20,20,> 20,> 20,6.1,
Cc1c2ccncc2c(C)c2c1[nH]c1ccccc12 [ELLIPTECINE],,,,,,0.2,0.3,
C/C1=C/CC/C(C)=C/CC2=C(C1)C(=O)C=CC2=O [GLOBIFERIN],6.2,2.1,> 20,> 50,> 20,> 20,0.5,
NNC(=O)c1ccncc1 [ISONIAZID],,,,,,,,0.05
NC[C@H]1O[C@H](O[C@H]2[C@H](O)[C@@H](O[C@H]3O[C@H](CO)[C@@H](O)[C@H](N)[C@H]3O)[C@H](N)C[C@@H]2N)[C@H](O)[C@@H](O)[C@@H]1O [KANAMYCIN],,,,,,,,2.5
CO[C@H]1/C=C/O[C@@]2(C)Oc3c(C)c(O)c4c(O)c(c(/C=N/N5CCN(C)CC5)c(O)c4c3C2=O)NC(=O)/C(C)=C\C=C\[C@H](C)[C@H](O)[C@@H](C)[C@@H](O)[C@@H](C)[C@H](OC(C)=O)[C@@H]1C [RIFAMPIN],,,,,,,,0.0047
